Columns and labels:
[1] = target: T1, ATP-dependent translocase ABCB1 (Homo sapiens, UniProt P08183); experiment: Inhibition of human wild type P-gp expressed in BacMam virus infected human HeLa cells assessed as calcein-AM accumulation at 10 uM after 10 mins by flow cytometry; type: cell-based
Outline: (§1)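 HeLa cells transduced with BacMam WT-P-gp (10–15 particles/cell); 10 mM butyric acid added after 3–4 h, grown overnight at 37 °C. Trypsinized cells exposed to compound, then 0.5 μM calcein-AM for 10 min at 37 °C in the dark. […] Two independent experiments in triplicate, ± SD.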

[2] = Retardation factor of the compound using EtOAc-n-hexane at ratio of 3:2 by thin layer chromatography; type: physicochemical
[3] = Retention time of the compound by HPLC analysis; type: physicochemical
Outline: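 Reverse-phase C18 HPLC, isocratic acetonitrile/water 60:40, 1.0 mL/min, UV 254 nm; purity from major-peak area.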

[4] = Retardation factor of the compound using EtOAc-n-hexane at ratio of 1:1 by thin layer chromatography; type: physicochemical
[5] = target: T1, ATP-dependent translocase ABCB1; experiment: Inhibition of human wild type P-gp expressed in BacMam virus infected human HeLa cells assessed as calcein-AM accumulation after 10 mins by flow cytometry; type: cell-based; settings: for inhibition (INH): human, 10 min; outline: as §1
[6] = target: T1, ATP-dependent translocase ABCB1; experiment: Inhibition of human P-gp
[7] = target: T1, ATP-dependent translocase ABCB1; experiment: Displacement of […] from ABCB1 (unknown origin) expressed in High Five insect cell membrane preincubated for 10 mins by autoradiography
Outline: (§2)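 Compound 0–20 μM, 10 min at 37 °C. Then [125I]-IAAP (2200 Ci/mmol; 4–6 nM) added for 5 min under minimal light. UV 365 nm for 10 min, labeling read by autoradiography. Two independent experiments; curve fitted by one-phase decay.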

[8] = target: T1, ATP-dependent translocase ABCB1; experiment: Displacement of […] from ABCB1 (unknown origin) expressed in High Five insect cell membrane at >5 uM preincubated for 10 mins by autoradiography; settings: human; outline: as §2
[9] = Cytotoxicity against human SW620/Ad300 cells overexpressing ABCB1 assessed as cell survival at 3 uM by MTT assay; type: ADME, cell-based, SW-620; settings: SW620/Ad300 cells that overexpress ABCB1, read-out: Activity
Outline: (§3)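 MTT survival. Cells seeded 5000–6000/well, attached 24 h at 37 °C, 5% CO2; test agent for 72 h; MTT 4 mg/mL stock added, 4 h at 37 °C; formazan dissolved in DMSO, A570 read. Four independent experiments, each in triplicate. SW620/Ad300 is the doxorubicin-selected P-gp subline of SW620; HEK293 grown in DMEM with G418 (2 mg/mL). All cells kept drug-free >2 weeks before assay.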

[10] = Cytotoxicity against human HEK293 cells assessed as cell survival at 3 uM by MTT assay; type: cell-based; settings: read-out: Activity; outline: as §3
[11] = Cytotoxicity against human HEK293 cells overexpressing human ABCB1 assessed as cell survival at 3 uM by MTT assay; type: ADME, cell-based; settings: HEK293 cells that overexpress human ABCB1, read-out: Activity
Outline: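 HEK293 cells stably transfected with human ABCB1 cDNA, kept in DMEM with G418 (2 mg/mL) and drug-free for over 2 weeks. Cells seeded at 5000–6000/well, attached 24 h at 37 °C, 5% CO2, then exposed 72 h to modulator. MTT (4 mg/mL) added for 4 h, formazan dissolved in DMSO, absorbance read at 570 nm. Four independent experiments, each in triplicate.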

[12] = Inhibition of mouse P-gp
[13] = Cytotoxicity against human SW620 cells assessed as cell survival at 3 uM by MTT assay; type: cell-based, SW-620; settings: read-out: Activity; outline: as §3

T1 sequence (P08183 whole entry): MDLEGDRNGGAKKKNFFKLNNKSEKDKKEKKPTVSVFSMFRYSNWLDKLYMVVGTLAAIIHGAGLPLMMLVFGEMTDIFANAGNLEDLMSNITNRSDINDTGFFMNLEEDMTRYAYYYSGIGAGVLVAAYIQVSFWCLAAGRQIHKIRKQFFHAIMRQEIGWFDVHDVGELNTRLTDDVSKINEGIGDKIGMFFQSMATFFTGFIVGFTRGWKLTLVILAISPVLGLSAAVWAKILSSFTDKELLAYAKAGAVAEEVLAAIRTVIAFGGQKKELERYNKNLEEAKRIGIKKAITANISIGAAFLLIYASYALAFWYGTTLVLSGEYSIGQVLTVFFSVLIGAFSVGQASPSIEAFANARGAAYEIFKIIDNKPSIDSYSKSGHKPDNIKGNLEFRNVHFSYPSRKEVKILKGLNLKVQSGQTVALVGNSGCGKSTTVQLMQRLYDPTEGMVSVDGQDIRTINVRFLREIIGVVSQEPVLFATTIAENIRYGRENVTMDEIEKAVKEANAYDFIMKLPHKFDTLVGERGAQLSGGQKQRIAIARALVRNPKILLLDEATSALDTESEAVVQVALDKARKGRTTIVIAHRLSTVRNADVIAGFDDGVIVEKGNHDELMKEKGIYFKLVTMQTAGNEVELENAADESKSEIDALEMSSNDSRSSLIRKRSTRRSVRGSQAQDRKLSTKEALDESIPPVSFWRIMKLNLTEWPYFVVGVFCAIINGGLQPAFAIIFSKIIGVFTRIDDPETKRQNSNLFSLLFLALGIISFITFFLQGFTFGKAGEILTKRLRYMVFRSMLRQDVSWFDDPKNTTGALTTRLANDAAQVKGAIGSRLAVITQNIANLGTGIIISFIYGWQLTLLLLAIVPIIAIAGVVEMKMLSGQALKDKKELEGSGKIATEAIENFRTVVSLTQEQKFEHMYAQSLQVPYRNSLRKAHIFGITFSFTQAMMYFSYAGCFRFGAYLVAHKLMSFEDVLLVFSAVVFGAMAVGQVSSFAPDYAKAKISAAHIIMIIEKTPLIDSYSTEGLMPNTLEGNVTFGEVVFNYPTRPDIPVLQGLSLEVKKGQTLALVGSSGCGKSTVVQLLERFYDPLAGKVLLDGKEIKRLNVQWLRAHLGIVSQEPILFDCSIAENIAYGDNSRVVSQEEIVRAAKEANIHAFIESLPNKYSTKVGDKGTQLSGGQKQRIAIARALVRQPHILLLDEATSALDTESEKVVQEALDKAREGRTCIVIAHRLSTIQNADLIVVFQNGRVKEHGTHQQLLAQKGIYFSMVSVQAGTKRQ

| SMILES | inhibition (INH) [1] | Rf [2] | Retention_time [3] | Rf [4] | further results |
| --- | --- | --- | --- | --- | --- |
| COc1cc(C(=O)N[C@H](c2nc(C(=O)Nc3ccc(C(=O)c4ccccc4)cc3)cs2)C(C)C)cc(OC)c1OC | 18% | 0.5 | 6.8 min | – | – |
| CCOC(=O)c1csc([C@@H](NC(=O)/C=C/c2ccc(OC)c(OC)c2)C(C)C)n1 | 11% | – | 3.4 min | 0.5 | – |
| COc1ccc(NC(=O)c2csc([C@@H](NC(=O)c3csc([C@@H](NC(=O)OC(C)(C)C)C(C)C)n3)C(C)C)n2)c(OC)c1 | – | – | 7.6 min | 0.55 | IC50 [5]: 2500 nM; inhibition (INH) ([5]; hela): Dose-dependent effect |
| COc1cc2c(cc1OC)CN(C(=O)c1csc([C@@H](NC(=O)c3cc(OC)c(OC)c(OC)c3)C(C)C)n1)CC2 | 16% | 0.3 | 2.8 min | – | – |
| CCOC(=O)c1csc([C@@H](NC(=O)c2csc([C@@H](NC(=O)c3csc([C@@H](NC(=O)OC(C)(C)C)C(C)C)n3)C(C)C)n2)C(C)C)n1 | – | – | – | – | IC50 [6]: 1500 nM |
| CCOC(=O)c1csc([C@@H](NC(=O)c2csc([C@@H](NC(=O)c3ccc(OC)c(OC)c3)C(C)C)n2)C(C)C)n1 | – | – | 3.5 min | 0.4 | IC50 [5]: 16000 nM; inhibition (INH) ([5]; hela): Dose-dependent effect |
| COc1ccc([C@@H](C)NC(=O)c2csc([C@@H](NC(=O)c3cc(OC)c(OC)c(OC)c3)C(C)C)n2)cc1 | 24% | – | 3.9 min | 0.45 | – |
| COc1ccc(C(C)NC(=O)c2csc([C@@H](NC(=O)c3csc([C@@H](NC(=O)OC(C)(C)C)C(C)C)n3)C(C)C)n2)cc1 (stereo not given in full) | – | – | – | – | IC50 [5]: 2000 nM |
| CCOC(=O)c1csc([C@@H](NC(=O)c2csc([C@@H](NC(=O)c3cc(OC)c(OC)c(OC)c3)C(C)C)n2)C(C)C)n1 | 55% | – | 3.6 min | 0.4 | – |
| COc1cc(C(=O)N[C@H](c2nc(C(=O)NCc3ccc4c(c3)OCO4)cs2)C(C)C)cc(OC)c1OC | 20% | 0.35 | 3.1 min | – | – |
| COc1ccc(CNC(=O)c2csc([C@@H](NC(=O)c3csc([C@@H](NC(=O)OC(C)(C)C)C(C)C)n3)C(C)C)n2)c(OC)c1 | – | – | – | – | IC50 ([5]; hela): 2000 nM |
| COc1cc(C(=O)N[C@H](c2nc(C(=O)NCc3ccc(-c4ccccc4)cc3)cs2)C(C)C)cc(OC)c1OC | 23% | 0.5 | 6.3 min | – | – |
| COc1cc2c(cc1OC)C(=O)C(CC1CCN(C(=O)c3csc([C@@H](NC(=O)OC(C)(C)C)C(C)C)n3)CC1)C2 (stereo not given in full) | 15% | – | 4.7 min | 0.2 | – |
| COc1cc(C(=O)N[C@H](c2nc(C(=O)Nc3ccccc3C(=O)c3ccc(F)cc3)cs2)C(C)C)cc(OC)c1OC | 54% | 0.4 | 9.5 min | – | – |
| COc1cc(NC(=O)c2csc([C@@H](NC(=O)c3csc([C@@H](NC(=O)OC(C)(C)C)C(C)C)n3)C(C)C)n2)cc(OC)c1OC | – | – | 8 min | 0.45 | IC50 [5]: 6500 nM; inhibition (INH) ([5]; hela): Dose-dependent effect |
| COc1cc(CNC(=O)c2csc([C@@H](NC(=O)c3cc(OC)c(OC)c(OC)c3)C(C)C)n2)cc(OC)c1OC | 4% | – | 2.7 min | 0.3 | – |
| COc1cc(C(=O)N[C@H](c2nc(C(=O)NCCc3ccccn3)cs2)C(C)C)cc(OC)c1OC | 5% | 0.2 | 2.2 min | – | – |
| COc1cc(NC(=O)c2csc([C@@H](NC(=O)c3cc(OC)c(OC)c(OC)c3)C(C)C)n2)cc(OC)c1OC | 58% | – | 3.3 min | 0.4 | – |
| CC(C)[C@@H]1NC(=O)c2csc(n2)[C@H](C(C)C)NC(=O)c2csc(n2)[C@H](C(C)C)NC(=O)c2csc1n2 | – | – | – | – | inhibition (INH) [7]: Dose-dependent effect; inhibition (INH) [8]: 90%; viability at 3 µM [9]: > 85%; IC50 [6]: 1500 nM; viability at 3 µM [10]: > 85%; viability at 3 µM [11]: > 85%; IC50 [12]: 2700 nM; viability at 3 µM [13]: > 85% |
| CCOC(=O)c1csc([C@@H](NC(=O)c2cc(OC)c(OC)c(OC)c2)C(C)C)n1 | 10% | – | 3.7 min | 0.6 | – |
| COc1cc(NC(=O)c2csc([C@@H](NC(=O)c3cc(OC)c(OC)c(OC)c3)C(C)C)n2)cc(OC)c1 | 37% | – | 4.3 min | 0.55 | – |
| CCOC(=O)c1csc([C@@H](NC(=O)c2cnc3ccccc3c2)C(C)C)n1 | 2% | – | 3.3 min | 0.4 | – |
| CC(C)[C@H]1NC(=O)c2csc(n2)[C@@H](C(C)C)NC(=O)c2csc(n2)[C@@H](C(C)C)NC(=O)c2csc1n2 | – | – | – | – | IC50 [12]: 8400 nM |
| COc1cc(C(=O)N[C@H](c2nc(C(=O)NC3Cc4ccccc4C3)cs2)C(C)C)cc(OC)c1OC | 47% | 0.5 | 4.1 min | – | – |
| COc1cc(C(=O)N[C@H](c2nc(C(=O)Nc3ccc4c(c3)OCO4)cs2)C(C)C)cc(OC)c1OC | 40% | 0.5 | 3.5 min | – | – |

— ChEMBL document CHEMBL3259707, “Design and synthesis of human ABCB1 (P-glycoprotein) inhibitors by peptide coupling of diverse chemical scaffolds on carboxyl and amino termini of (S)-valine-derived thiazole amino acid” (J Med Chem, 2014)
